From ChEMBL document CHEMBL3817802, “Discovery of Benzofuran Derivatives that Collaborate with Insulin-Like Growth Factor 1 (IGF-1) to Promote Neuroprotection” (J Med Chem, 2016)

Key:
[1] = (§1) Neuroprotective activity against serum starvation-induced cell death in Sprague-Dawley rat primary neural cells assessed as neuronal survival rate incubated for 3 days in presence of 100 ng/ml human recombinant IGF-1 by beta3-tubulin-detecting cell-ELISA relative to control; type: functional, cell-based; conditions: Primary neuron, 72 h
Outline: (§2)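 Primary neural cells were taken from rat hippocampal and cerebral cortical tissue and grown 4 days in serum-containing medium. They were then switched to serum-free medium for 3 days, with 100 ng/mL IGF-1 plus test agent, to induce starvation death. Neurons were counted by cell-ELISA for βIII-tubulin immunoreactivity. EC50 was reported with its 95% confidence interval.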

HepG2 = experiment: Cytotoxicity against human HepG2 cells assessed as decrease in cellular ATP content at 100 uM after 1 day; type: cell-based; parameters: scale not given: the % may be the effect or the level left; conditions: hepg2, 24 h
[2] = Neuroprotective activity against serum starvation-induced cell death in Sprague-Dawley rat primary neural cells assessed as neuronal survival rate at 1 umol/L incubated for 3 days in presence of 3 to 100 ng/ml human recombinant IGF-1 by beta3-tubulin-detecting cell-ELISA; type: functional, Primary neuron
Outline: (§3)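 Primary neural cells from rat hippocampal and cerebral cortical tissue were grown 4 days in serum-containing medium, then 3 days serum-free to induce death, with or without IGF-1. The line's compound concentration was present during the serum-free phase. Neuron number was estimated by cell-ELISA for βIII-tubulin immunoreactivity. Data are mean ± SEM of four wells.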

[3] = Neuroprotective activity against serum starvation-induced cell death in Sprague-Dawley rat primary neural cells assessed as neuronal survival rate at 0.33 uM incubated for 3 days in presence of 100 ng/ml human recombinant IGF-1 by beta3-tubulin-detecting cell-ELISA relative to control; type: functional, Primary neuron; outline: as §3
Primary neuron = experiment: as §1; type: functional, cell-based; outline: as §2
[4] = Ratio of drug level in brain to plasma of Sprague-Dawley rat at 0.1 mg/kg, iv by cassette dosing measured at 1 hr by LC/MS/MS analysis; type: ADME, organism-based
[5] = Metabolic clearance in human liver microsomes at 1 umol/L by LC/MS/MS analysis; type: ADME; conditions: read-out: CLH
[6] = Neuroprotective activity against serum starvation-induced cell death in Sprague-Dawley rat primary neural cells assessed as neuronal survival rate at 1 umol/L incubated for 3 days by beta3-tubulin-detecting cell-ELISA relative to control; type: functional, Primary neuron; outline: as §3
CYP2C9 = CYP2C9 (Homo sapiens, UniProt P11712); experiment: Inhibition of CYP2C9 in human liver microsomes at 10 uM incubated for 30 mins by HPLC analysis; type: ADME
CYP2C9, sequence (P11712 whole entry): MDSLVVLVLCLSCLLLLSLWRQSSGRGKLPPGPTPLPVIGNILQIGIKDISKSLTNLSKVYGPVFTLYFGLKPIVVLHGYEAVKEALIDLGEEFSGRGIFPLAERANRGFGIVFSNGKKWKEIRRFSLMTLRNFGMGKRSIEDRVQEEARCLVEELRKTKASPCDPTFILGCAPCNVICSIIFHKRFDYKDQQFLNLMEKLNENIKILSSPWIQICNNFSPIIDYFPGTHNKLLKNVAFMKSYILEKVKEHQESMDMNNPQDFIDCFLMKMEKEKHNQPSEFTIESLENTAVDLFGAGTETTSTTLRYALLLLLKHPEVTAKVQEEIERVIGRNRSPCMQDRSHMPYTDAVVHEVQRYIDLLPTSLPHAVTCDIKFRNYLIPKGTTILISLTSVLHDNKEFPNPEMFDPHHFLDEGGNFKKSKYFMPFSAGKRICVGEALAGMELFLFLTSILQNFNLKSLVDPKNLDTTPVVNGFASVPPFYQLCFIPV

[7] = Oral bioavailability in Sprague-Dawley rat at 1 mg/kg by LC/MS/MS analysis; type: ADME, organism-based; conditions: in vivo
[8] = Neuroprotective activity against serum starvation-induced cell death in Sprague-Dawley rat primary neural cells assessed as neuronal survival rate at 10 uM incubated for 3 days in presence of 100 ng/ml human recombinant IGF-1 by beta3-tubulin-detecting cell-ELISA relative to control; type: functional, Primary neuron; outline: as §3

COc1ccc(C2CN(c3c(C)c(C)c4c(c3C)CC(C)(C)O4)CCN2C)cc1 (racemic)
EC50 [1]: 550 nM

Cc1c(C)c(N2CCN(c3ccc(Cl)cc3)CC2)c(C)c2c1OC(C)(C)C2
EC50 [1]: 660 nM

COc1ccc(N2CCN(c3c(C)c(C)c4c(c3C)C[C@@](C)(CO)O4)CC2)cc1
EC50 [1]: 700 nM

CC(=O)c1ccc(N2CCN(c3c(C)c(C)c4c(c3C)CC(C)(C)O4)CC2)cc1
Activity (HepG2): 68%
EC50 [1]: 150 nM

COc1ccc(CN2CCN(c3c(C)c(C)c4c(c3C)CC(C)(C)O4)CC2)cc1
EC50 [1]: 680 nM

COc1ccc(C2CN(c3c(C)c(C)c4c(c3C)CC(C)(C)O4)CCO2)cc1 (racemic)
EC50 [1]: 370 nM

COc1ccc(N2CCN(c3c(C)c(C)c4c(c3C)CC(C)(C)O4)CC2)cc1
fold change (FC) [2]: 6
fold change (FC) [3]: 3
Activity (HepG2): 93.3%
EC50 [1]: 150 nM
Activity (Primary neuron): Dose-dependent effect
Kp at 1 h [4]: 2.9
microsomal CLint at 1 µM [5]: 2 µL/min/mg
fold change (FC) [6]: 3
inhibition at 0.5 h, 10 µM (CYP2C9): -0.9%

COc1ccc(N2CCN(c3c(C)c(C)c4c(c3C)C(=O)C(C)(C)O4)CC2)cc1
EC50 [1]: 120 nM
Kp at 1 h [4]: 3.4
bioavailability [7]: 42.3%
inhibition at 0.5 h, 10 µM (CYP2C9): 83.4%

Cc1c(C)c(N2CCN(c3ccc(F)cc3)CC2)c(C)c2c1OC(C)(C)C2
EC50 [1]: 300 nM

Cc1c(C)c(N2CCN(c3ccc(C#N)cc3)CC2)c(C)c2c1OC(C)(C)C2
EC50 [1]: > 1000 nM

COc1ccc(N2CCCN(c3c(C)c(C)c4c(c3C)CC(C)(C)O4)CC2)cc1
EC50 [1]: 76 nM
microsomal CLint at 1 µM [5]: 87 µL/min/mg

COc1ccc(N2CCN(c3c(C)c(C)c4c(c3C)C[C@H](C)O4)CC2)cc1
EC50 [1]: 460 nM

COc1ccc(N2CCN(c3c(C)c(C)c4c(c3C)C[C@@H](C)O4)CC2)cc1
EC50 [1]: 440 nM

Cc1ccc(N2CCN(c3c(C)c(C)c4c(c3C)CC(C)(C)O4)CC2)cc1
EC50 [1]: 130 nM
microsomal CLint at 1 µM [5]: 30 µL/min/mg

COc1ccc(N2CCN(c3c(C)c(C)c4c(c3C)CC(C)(C)O4)CC2)cn1
EC50 [1]: 620 nM

COc1ccc(N2CCN(c3c(C)c(C)c4c(c3C)CC(C)(C)O4)CC2)cc1OC
EC50 [1]: 270 nM

COc1ccc(N2CCN(c3c(C)c(C)c4c(c3C)CCO4)CC2)cc1
EC50 [1]: 230 nM

Cc1c(C)c(N2CCN(c3ccccc3)CC2)c(C)c2c1OC(C)(C)C2
EC50 [1]: 380 nM

COc1ccc(N2CCN(c3c(C)c(C)c4c(c3C)C(=O)C(C)(C)CO4)CC2)cc1
EC50 [1]: 510 nM
inhibition at 0.5 h, 10 µM (CYP2C9): 42.1%

COc1ccc(N2CCN(c3c(C)c(C)c4c(c3C)CC(C)(C)O4)CC2)c(OC)c1
EC50 [1]: 390 nM

Cc1c(C)c(N2CCNCC2)c(C)c2c1OC(C)(C)C2
Survival [8]: 20%

COc1ccc(N2CCN(c3c(C)c(C)c4c(c3C)C[C@](C)(CO)O4)CC2)cc1
EC50 [1]: 630 nM
